697 NFkB inh = inhibitors of the PMA/ionomycin-induced NF-kB reporter in 697 B cells | 697 B-cell NF-kB luciferase reporter, 16 h | 330,000 tested, 0.33% active | inhibition, % at 4 µM | AID 435022; in the data active means inhibition above about 35%
CRFR2-BP antag = antagonists of CRF-binding protein/CRF-R2 receptor complex. 350,000 tested, 0.59% active. inhibition, % at 11.8 µM. AID 588475. HEK293 CRF-R2/CRF-BP, CRF-induced calcium fluorescence;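 active means inhibition of the ligand-induced calcium signal above about 50% at the single tested concentration, limit read from the data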
Jurkat NFkB inh = inhibitors of the PMA/ionomycin-induced NF-kB reporter in Jurkat cells | 330,000 tested, 0.53% active | AID 435003 | PMA/ionomycin-induced NF-kB luciferase reporter, luminescence | inhibition, % at 4 µM; in the data active means inhibition above about 50%
UPR XBP1 act = activators of adaptive arm of unfolded protein response (XBP1); 330,000 tested, 0.33% active; CHO-XBP1 luciferase reporter, IRE1-XBP1 UPR activation, luminescence; percent of tunicamycin response, DMSO as zero; activation, % at 20 µM; AID 463104;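 active means versus positive control, 20 µM dose yields 30% or more activation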
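assay system = CHO-XBP1 luciferase reporter cells | amount = 1000 cells/well | buffer or medium = F12 plus 10% FBS | compound dosing = single point, 20 µM final compound, 1% DMSO | incubation = 16-18 h cell attachment at 37 °C, then 6 h compound exposure | detection = Steady-Glo luminescence read | controls = tunicamycin 10 µg/mL and vehicle-only wells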
UPR CHOP act = apoptotic UPR (CHOP) activation | CHO-CHOP luciferase reporter, luminescence; percent of tunicamycin response over DMSO baseline | activation, % at 10 µM | 330,000 tested, 0.34% active | AID 449763;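 active means at 10 µM dose, activation of 40% or more, normalized to positive control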
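Material: CHO-CHOP cells, stable luciferase reporter of PERK-eIF2a-CHOP signalling; quantity: 500 reporter cells seeded per well; buffer or medium: F12 medium containing 10% fetal bovine serum; compound: one dose, 10 µM in 0.5% DMSO; incubation: 6 h compound treatment, 37 °C; measured by: Steady-Glo luciferase luminescence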
Jurkat NFkB conf = inhibitors of the PMA/ionomycin-induced NF-kB reporter in Jurkat cells, retest; inhibition, % at 4 µM; shares compounds with Jurkat NFkB inh; 2,700 tested, 27% active; Jurkat NF-kB luciferase, 16 h;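 active means inhibition reaching about 45% at 4 µM in either replicate, limit read from the data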
A number is an active result; - = inactive; . = not tested or not shown. Shown are actives, neighbours in structure and some others; about 1.8% of the full set was active somewhere.

SMILES	697 NFkB inh	CRFR2-BP antag	Jurkat NFkB inh	UPR XBP1 act	UPR CHOP act	Jurkat NFkB conf
COc1cc2nc(NC(=O)c3ccco3)sc(=O)c2cc1OC	-	-	80	-	-	89
O=[N+]([O-])c1ccc(-c2nc(C(Cl)Cl)c3ccccc3n2)cc1	-	-	97	-	-	-
COc1ccccc1NC(=O)N(C)C[C@H]1Oc2ncc(Br)cc2C(=O)N([C@H](C)CO)C[C@H]1C	.	-	.	.	.	.
CCC1(c2ccccc2)NC(=O)N(CC(=O)Nc2cc(C(F)(F)F)ccc2N2CCCC2)C1=O (centres undefined)	-	-	54	-	-	-
C#CCN(C(=O)C1CCC(=O)N(CCc2cccc(F)c2)C1)C1CCCCC1 (centres undefined)	.	-	.	.	.	.
COc1ccc(OCC(=O)N2CCN(c3nnc(-c4ccc(C)cc4)c4ccccc34)CC2)cc1	-	-	-	-	-	.
O=C(O)c1ccc(N/N=C/c2ccncc2)cc1	-	-	-	-	-	.
CC(C)(C)OC(=O)NCCCCCc1cn(CC(=O)NCCCCCCCCCCC(=O)N2CCN(C(=O)OC(C)(C)C)CC2)nn1	-	-	55	-	-	56
Cc1ccc2c(c1)/C(=N/N1C(=O)c3ccccc3C1=O)C(=O)N2	-	-	-	-	-	.
COc1ccc2cc(-c3ccccc3F)ncc2c1	-	-	-	-	-	-
Cc1cc(NS(C)(=O)=O)c(=O)n(Cc2cccc(C(F)(F)F)c2)c1	.	-	.	.	.	.
COc1ccc(-n2cc(-c3ccc(C)cc3)[n+]3c2SCC3)cc1	-	-	60	-	-	56
O=C(COc1ccc2ccccc2c1Br)Nc1ccncc1	-	-	55.9	-	-	-
O=C(CSc1ccc2nnc(-c3cccnc3)n2n1)Nc1ccc(F)cc1	-	-	-	-	-	.
COc1ccccc1C(=O)N/N=C/c1ccc2c(c1)OCO2	-	-	-	-	-	.
Cc1ccc(C(=O)Nc2ccc(N3CCCCC3)cc2)cc1	-	-	-	-	-	-
Cc1cc2c3c(c1)C(C)(c1ccccc1)CC(C)(C)N3C(=O)C21C(C#N)=C(N)OC2=C1C(=O)CC(C)(C)C2 (centres undefined)	-	-	-	-	-	.
CCCC(=O)Nc1nc2ccc(S(=O)(=O)N3CCCCC3)cc2s1	-	-	52	-	-	-
O=C(O)c1ccc2c3n(nc2c1)-c1ccc(Cl)cc1CO3	-	-	59	-	-	-
COc1ccc2cc(-c3cccnc3)ncc2c1	-	-	-	-	-	.
NS(=O)(=O)c1ccc(NC(=S)Nc2ccc(F)c(F)c2)cc1	-	69	-	-	-	.
C[C@@H]1CCC(=O)N(C[C@@H](C)CSc2ccccc2)CC1	-	-	-	-	-	.
Cc1ccc(Cl)cc1N1CCN(C(=O)c2ccccc2SCC(=O)N2CCCC2)CC1	-	-	-	-	-	.
CCN(CC)CCOC(=O)CCc1cccc2ccccc12	-	-	-	-	-	.
CC1CCc2sc(C(=O)NN=C3CCCC3)cc2C1 (centres undefined)	.	-	.	.	.	.
SMILES	697 NFkB inh	CRFR2-BP antag	Jurkat NFkB inh	UPR XBP1 act	UPR CHOP act	Jurkat NFkB conf
COC(=O)c1ccccc1C(=O)N1CCCC(C(=O)c2cc(F)ccc2F)C1 (centres undefined)	-	-	-	-	-	.
COc1ccc(-c2nnc(SCC(=O)Nc3ccccc3OC)o2)cc1	-	-	-	-	-	-
COc1ccc(-n2nnnc2SCC(=O)Nc2cccc(O)c2)cc1	-	-	-	-	-	.
N=c1c(S(=O)(=O)c2ccc(Br)cc2)cc2c(=O)n3ccccc3nc2n1C1CCCC1	-	-	-	-	-	.
COc1ccccc1NC(=O)COC(=O)Cn1cnc2c1c(=O)n(C)c(=O)n2C	-	-	60	-	-	-
CC(C)(C(N)=O)N1CCN(c2ncc(C(F)(F)F)cc2Cl)CC1	-	-	-	-	-	.
CN(Cc1ccc(C(F)(F)F)cc1)C(=O)C1CCC(=O)N(C2CC2)C1 (centres undefined)	-	-	-	-	-	.
Cc1ccc(OC(=O)COc2ccccc2C)cc1	-	-	-	-	-	.

Screening results: PubChem, Sanford-Burnham Center for Chemical Genomics
